Screening results as filed in PubChem.
hERG protect – hERG rescue from dofetilide block, primary screen, cell-based, CHO-hERG, FluxOR thallium flux, dofetilide IC70. dofetilide IC70 present. activation (rescue from dofetilide block), less the hit threshold, % at 10 µM. 310,000 tested, 0.51% active. AID 1511, 2009;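 active = activation above the mean of controls blocked by dofetilide plus 5 SD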;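 note: thallium influx through hERG after potassium depolarization seen as dye fluorescence rise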
KCNK9 block – KCNK9 potassium channel inhibitors, primary screen, HEK293 cells, thallium flux; FluxOR thallium flux fluorescence; stronger effect = lower value; B-score at 10 µM; 310,000 tested, 1.2% active; AID 488922, 2010;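 active = ratio B-score over 3 SD below the library mean, with starting fluorescence within 5 SD of its mean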;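 note: negative B-score means less thallium flux so channel inhibition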
KCNK3 block – human KCNK3 channel inhibitors, primary screen, CHO cells, FluxOR thallium flux, B-score | Potassium channel subfamily K member 3 (Homo sapiens), O14649 | B-score at 10 µM | FluxOR fluorescence; stronger effect = lower value | 340,000 tested, 0.84% active;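 active = B-score under library mean minus 4 SD, starting fluorescence ratio at most library mean plus 5 SD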;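 note: more negative B-score means stronger inhibition of thallium flux through KCNK3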
KCNQ1 act – potentiators or activators of KCNQ1 channel, primary screen, cell-based, thallium flux, high-throughput. Potassium voltage-gated channel subfamily KQT member 1 (Homo sapiens), P51787. CHO-K1 KCNQ1, thallium flux FluxOR fluorescence; stronger effect = higher value. B-score at 10 µM. 310,000 tested, 0.35% active. AID 2648, 2010;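 active = fluorescence ratio B-score, a plate-corrected score, at least three library SD, with initial intensity B-score within 5 SD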
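Material: CHO-K1 cells stably expressing KCNQ1. Medium: assay buffer for compound exposure, DMSO matched across wells. Reagent: K+/Tl+ depolarizing stimulus. Compound dosing: single-concentration screen. Times: 37 °C overnight plating, 90-min dark dye load, 20-min compound pretreatment. Technique: FluxOR Tl+ flux fluorescence.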
KCNQ1 inh – inhibitors of human KCNQ1 channel, primary screen, cell-based, thallium flux, high-throughput; AID 2642, 2010; B-score at 10 µM; CHO-K1 KCNQ1, FluxOR thallium flux fluorescence; stronger effect = higher value; 310,000 tested, 1.3% active; Potassium voltage-gated channel subfamily KQT member 1 (Homo sapiens), P51787;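 active = compounds whose thallium flux B-score, printed positive for inhibition, exceeds three library SD while starting fluorescence stays within three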;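 note: channel opened by potassium depolarization with thallium stimulus after 20 min compound exposure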
Kir21 inh – inhibitors of mouse Kir2.1 inward-rectifier potassium channel. 310,000 tested, 0.85% active. HEK293-Kir2.1, FluxOR thallium flux fluorescence; stronger effect = lower value. AID 1672, 2009. B-score at 10 µM. Inward rectifier potassium channel 2 (Mus musculus), P35561;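 active = fluorescence ratio B-score at or below minus 3 SD of library scores, with starting-brightness B-score within 2 SD, cut at about -4.2 in these data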;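 note: channel flux triggered by added potassium and thallium sulfate stimulus; B-score of peak minus minimum fluorescence over baseline after thallium stimulus; more negative B-score means stronger Kir2.1 block with less thallium influx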
Large screens that a line does not name were inactive. Compounds with a hit are over-represented: about 3.8% of the library has one in this group of screens.

CC(C)(C)NC(=O)COC(=O)CNC(=O)c1cc(Cl)cc([N+](=O)[O-])c1	none
COc1ccc(C2(CO)OC(CO)C(O)C2O)cc1 (centres undefined)	none (no result: hERG protect, KCNK9 block, KCNQ1 act, KCNQ1 inh, Kir21 inh)
COC(=O)c1ccc(C(C(=O)NC2CCCCC2)N(Cc2ccccc2)C(=O)Cc2cccs2)cc1 (centres undefined)	none
O=C(Nc1cccc(-n2cnnn2)c1)c1ccncc1	none
CS(=O)(=O)Nc1nc2n(n1)C(c1ccccc1)C=C(c1ccc(Br)cc1)N2 (centres undefined)	KCNQ1 inh 12
CC(O)CNc1nc2ccccc2n1-c1ncnc2sc3c(c12)CCC3 (centres undefined)	Kir21 inh -7.62
Cc1ccc(NC(=O)CSc2ncc3ccccn23)cc1C	hERG protect 5.9
Cc1ccc(NC(=O)COc2cccc(Oc3ccccc3)c2)cc1S(=O)(=O)N1CCOCC1	KCNK3 block -8.8 (no result: hERG protect, KCNK9 block, KCNQ1 act, KCNQ1 inh, Kir21 inh)
CC1CCN(CCOCCOc2ccccc2-c2ccccc2)CC1	Kir21 inh -5.49
C=CCn1c(COc2ccccc2)nnc1SC(C)C(=O)N/N=C/c1cc(Cl)ccc1O (centres undefined)	KCNQ1 inh 7
CCOc1cccnc1Sc1ccccc1	none
CCOc1cc(CNCC(C)C)cc(Cl)c1OCc1ccccc1	Kir21 inh -14
N#Cc1c(SCc2ccccc2)sc(C(=O)c2ccccc2)c1N	none
OC(CNCc1ccccc1)COc1ccccc1 (centres undefined)	none
COc1ccccc1Nc1nc(N)nc(CN2CCC(Cc3ccccc3)CC2)n1	none
CCOc1c(Cl)cc(CNCC(C)C)cc1OC	none
O=C(NC(=S)N1CCN(c2ccccc2)CC1)c1ccccc1	hERG protect 10, KCNQ1 act 20
O=C(Cn1nc(-c2ccccc2)c2ccccc2c1=O)Nc1ccc(O)cc1	hERG protect 15
CC(C)(C)NCC(O)(c1ccc(Cl)cc1)c1ccc(Cl)cc1	none
CCn1c(CCNC(=O)c2ccc(C)cc2)nnc1SCc1ccc(Cl)c(Cl)c1	none
Cc1ccc2cc(C)c(SCC(=O)NCC3CCCO3)nc2c1 (centres undefined)	Kir21 inh -4.3
COc1ccccc1C(=O)Nc1onc(C)c1C#N	hERG protect 6.2
CC1CCN(CCOc2ccc(OCc3ccccc3)cc2)CC1	Kir21 inh -7.09
CCOc1ccccc1NC1=C(Cl)C(=O)N(c2ccccc2)C1=O	KCNQ1 act 13
COc1ccc(C)cc1NC(=O)C(=O)NNC(=O)COc1ccc(Cl)cc1	hERG protect 88, KCNQ1 act 59
O=C(Cn1cc(Cl)c([N+](=O)[O-])n1)NCCC1=CCCCC1	none
Cc1ccc2c(c1)c(-c1ccccc1)nc1nnnn12	hERG protect 6.0
Cc1ccc(NC(=O)CN2C(=O)S/C(=C\c3ccc(-c4cccc(C(=O)O)c4C)o3)C2=O)cc1	hERG protect 15 (no result: KCNK3 block)
Cc1ccc2nnnc(-c3ccccc3)c2c1	none
CCOC(=O)c1nc(Nc2ccc(Nc3ccccc3)cc2)c2ccccc2n1	KCNK9 block -7.6
CC(C)(C#CCN1CCCCC1)OCCOC(c1ccccc1)c1ccccc1	none
CCC(C(=O)NCCCN(CC)Cc1ccccc1)n1nc(C)c2sc3ccccc3c2c1=O (centres undefined)	Kir21 inh -9.5
C=CCn1c(C)nnc1SCC(=O)Nc1nccs1	none
O=C(NNC(=O)c1ccncc1)NC1CCCCC1	hERG protect 8.7
Cc1nnc(SC(C)C(=O)NC2CCCCC2C)s1 (centres undefined)	none
CCOc1cc(CNC2CCCC2)ccc1OCc1ccccc1Cl	Kir21 inh -4.4
CC(C)(C)Nc1c2ccccc2nc2ccccc12	Kir21 inh -4.52
CC(C)(C)c1cc(CCC(=O)NCc2cccnc2)cc(C(C)(C)C)c1O	Kir21 inh -5.09
Cc1c(Cl)c([N+](=O)[O-])nn1CCCC(=O)Nc1cc(Oc2ccccc2)cc([N+](=O)[O-])c1	none
COc1cccc(CN2CCC(C(=O)N3CCN(c4ccccc4F)CC3)CC2)c1OC	none
Oc1ccc(C[C@H]2CNCCN2CCC23CC4CC(CC(C4)C2)C3)cc1	KCNQ1 inh 6
O=C(CSc1ccc(Cl)cc1)N1CCN(c2ccc([N+](=O)[O-])cc2Cl)CC1	none
COc1cc(Nc2c3ccccc3nc3ccccc23)cc(OC)c1OC	none
CCOc1ccccc1NC(=O)C(=O)CC(=O)c1ccc(OC)cc1	hERG protect 15.1, KCNQ1 act 14
COc1cccc2sc(Nc3nc(-c4cc5ccccc5oc4=O)cs3)nc12	KCNK9 block -7.31
CC(C#N)(Cc1ccccc1)Nc1ccccc1 (centres undefined)	none
c1ccc(N2CCN(c3nc(-c4cccs4)nc4ccccc34)CC2)cc1	KCNK9 block -14
Cn1c(-c2ccc3c(c2)OCO3)cnc1NCc1ccccc1	Kir21 inh -5.98
COc1ccc(C[C@H]2CN3C(=NC[C@H]3Cc3ccccc3)N2CCNC(=O)CCC2CCCCC2)cc1	Kir21 inh -6.1
CC(=O)c1csc(COc2ccc(Cl)cc2)n1	none
COc1cccc(-c2nn3c(-c4cc(C)[nH]n4)nnc3s2)c1	hERG protect 5.9
CC(C)c1ccc(CC(C)C2C3=C(CCCC3=O)OC3=C2C(=O)CCC3)cc1 (centres undefined)	KCNQ1 inh 7
Cc1ccc(C(=O)CC(=O)COc2ccc(Cl)cc2C)cc1	KCNQ1 act 7
C[C@@]12C(=O)N(CC3CCCO3)CC(=O)N1[C@H]1c3cc(Cl)ccc3OC[C@@H]1[C@@H]2c1ccccc1 (some centres undefined)	none (no result: hERG protect, KCNK9 block, KCNQ1 act, KCNQ1 inh, Kir21 inh)
CCn1nnc2sc3c(c2c1=O)CCC(C)C3 (centres undefined)	none
Cc1cccc(NC(=O)C(=O)NNC(=O)c2ccc(C(C)(C)C)cc2)c1	hERG protect 37, KCNQ1 act 73
C=CCOc1ccc(C2=NO[C@@H]3[C@@H]4C[C@@H]([C@H]5C(=O)N(C)C(=O)[C@@H]45)[C@H]23)cc1	none
COc1cccc(CNC(=O)CCS(=O)(=O)c2ccc3c(c2)oc(=O)n3C)c1	none
CC(C)CN1C(=O)/C(=C/c2cccs2)NC1=S	hERG protect 49, KCNQ1 act 55
N#CC1=C(N)SC(N)=C(C#N)C1c1c(Cl)cccc1Cl	none
O=C(NC(=S)N1CCCCCC1)c1ccccc1	hERG protect 5.8
